Experimental data taken from ChEMBL document CHEMBL1147227, “Annularins A-H: new polyketide metabolites from the freshwater aquatic fungus Annulatascus triseptatus” (2003).
Active and inactive are the calls of the source. The calls are words filed in the database; no cut-off is given here.

Experiments:
[1] = test system: Candida albicans; assay: Antifungal activity against Candida albicans ATCC 90029 at 200 ug/disk by standard disk assay; format: functional, organism-based
[2] = test system: Bacillus subtilis; assay: Antibacterial activity against Bacillus subtilis ATCC 6051 at 200 ug/disk by standard disk assay; format: functional; conditions: read-out: IZ
Procedure, shortened: (§1)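 Paper-disk diffusion assay with 200 µg of test material loaded per disk. Activity was read as the zone of inhibition, recorded in mm.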

[3] = test system: Staphylococcus aureus; assay: Antibacterial activity against Staphylococcus aureus ATCC 29213 at 200 ug/disk by standard disk assay; format: functional; conditions: read-out: IZ; procedure, shortened: as §1
[4] = test system: Aspergillus flavus; assay: Antifungal activity against Aspergillus flavus NRRL 6541 at 200 ug/disk by standard disk assay; format: functional, organism-based

SMILES | Activity [1] | zone of inhibition at 200 µg/disc [2] | zone of inhibition at 200 µg/disc [3] | Activity [4]
CCCc1oc(=O)cc(OC)c1CO | inactive | 8 mm | – | –
CCC1OC(=O)c2c(OC)cc(=O)oc21 (stereo not drawn) [ANNULARIN F] | inactive | 8 mm | – | –
CC[C@H](O)c1oc(=O)cc(OC)c1CO | inactive | 8 mm | 14 mm | –
CCCc1oc(=O)cc(OC)c1C | – | – | – | inactive
